Bioassay records: PubChem, several laboratories
PolyA inhibitor = blocks polyadenylation in yeast reporter cells; S. cerevisiae SKY197-pL101 polyadenylation reporter, beta-gal luminescence; efflux-impaired pdr1/pdr3 knockout yeast; score 100 = 6 SD above DMSO; activity score, % at 12 µM; actives 0.02% (n = 300,000); AID 1875;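 active means lowest replicate activity score at least 50, where 100 means six control SD above control mean; inconclusive means lowest score under 50 but half or more replicates reach 50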;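 further: yeast exposed to compound for 9 h at 30 °C; higher score means more reporter readthrough which indicates perturbed polyadenylation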
Arr AP2 block = blocks beta-arrestin peptide binding to AP2 adaptin. FITC-arrestin peptide / GST-AP2 beads, flow cytometry; AP2 beta2 appendage carries R879A mutation. inhibition, % at 10 µM. actives 0.31% (n = 340,000). AID 504490;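 active means inhibition above a set limit, near 3 SD of compounds lacking own fluorescence, cut at about 54% in these data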
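test system = AP2 appendage R879A on GSH beads | buffer or medium = PBS plus Tween 20 (0.05%) and BSA (0.1%) | incubation = 12 min plus 1 h, RT | detection = bead flow cytometry, FITC channel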
DSG3 Ab inh = blocks pemphigus antibody binding to human desmoglein-3; actives 0.48% (n = 310,000); DSG3-coupled beads, scFv-anti-DSG3-GFP binding, flow cytometry; active compounds read low; binding (percent of control), % at 10 µM;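 active means binding more than 3 SD below its plate's average and above zero; inconclusive means below that plate limit but binding exactly zero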;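 further: hits lower antibody fragment binding to DSG3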
Target sequence (P32926 whole entry, looked up, the tested form may be a part): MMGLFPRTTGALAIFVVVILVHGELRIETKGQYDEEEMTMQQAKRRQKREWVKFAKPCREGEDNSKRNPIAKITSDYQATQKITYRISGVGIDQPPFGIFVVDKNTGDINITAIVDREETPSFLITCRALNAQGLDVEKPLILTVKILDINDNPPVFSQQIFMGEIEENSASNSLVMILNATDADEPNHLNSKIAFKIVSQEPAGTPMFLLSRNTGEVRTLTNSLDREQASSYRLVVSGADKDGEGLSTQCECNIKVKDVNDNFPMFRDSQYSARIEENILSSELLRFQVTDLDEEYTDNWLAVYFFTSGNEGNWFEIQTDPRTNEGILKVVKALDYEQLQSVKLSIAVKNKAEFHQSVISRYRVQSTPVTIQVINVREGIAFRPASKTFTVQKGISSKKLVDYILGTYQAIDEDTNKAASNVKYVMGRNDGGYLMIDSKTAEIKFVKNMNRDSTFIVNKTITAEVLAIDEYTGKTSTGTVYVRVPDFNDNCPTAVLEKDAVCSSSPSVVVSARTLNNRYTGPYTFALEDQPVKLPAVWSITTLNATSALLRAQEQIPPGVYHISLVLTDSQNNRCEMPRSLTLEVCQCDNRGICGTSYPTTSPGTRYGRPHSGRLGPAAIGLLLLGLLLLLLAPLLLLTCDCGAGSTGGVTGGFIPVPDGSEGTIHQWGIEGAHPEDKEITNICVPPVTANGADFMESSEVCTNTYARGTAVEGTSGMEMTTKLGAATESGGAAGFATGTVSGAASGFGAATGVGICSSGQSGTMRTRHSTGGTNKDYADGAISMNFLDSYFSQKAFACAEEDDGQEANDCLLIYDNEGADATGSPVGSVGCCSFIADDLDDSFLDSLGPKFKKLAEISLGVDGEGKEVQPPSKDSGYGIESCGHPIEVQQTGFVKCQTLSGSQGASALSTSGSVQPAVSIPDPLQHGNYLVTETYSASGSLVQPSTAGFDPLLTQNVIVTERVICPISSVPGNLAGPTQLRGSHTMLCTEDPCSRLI
NLRP3 yeast inh = inhibitors of NALP3 inflammasome in yeast. actives 0.39% (n = 330,000). Yeast reconstituted NLRP3/ASC/caspase-1, beta-gal luminescence, 24 h. inhibition, % at 10 µM;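 active means inhibition of 50% or more; inactive means inhibition below 50%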
ALR inh = inhibitors of human sulfhydryl oxidase ALR | inhibition, % (test concentration not listed) | P55789 | purified ALR, DTT oxidation, H2O2 HRP-luminol luminescence | AID 485317 | actives 3.8% (n = 290,000);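 active means mean replicate inhibition above about 79%, with every replicate also reaching it, limit read from the data; inconclusive means only one of the two criteria met; inactive means mean below limit and not every replicate reaching it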
NALP1 inh = NALP1 inhibition. actives 0.61% (n = 280,000). S. cerevisiae NALP1/ASC/caspase-1 growth, X-gal OD620, 72 h. inhibition, % at 10 µM; in the data active means inhibition mostly above about 24%, no sharp cut-off; inactive means mostly below about 32%
Large screens that a line does not name were inactive. Most compounds without a hit are left out; they make up all but 4.6% or so of the library.

CN1c2ccccc2C(C)(C)C12C=Cc1cc(O)ccc1O2 (stereo not given)	ALR inh 79.7
COCCNC(=O)CS(=O)Cc1nc(-c2ccc(OC)cc2)oc1C (stereo not given)	ALR inh 98.7
CCOC(=O)c1ccc(S(=O)(=O)Nc2cc(C(=O)O)ccc2Cl)cc1	ALR inh 98.9
CN1c2ccccc2C(C)(C)C12C=Nc1c(cc(N3CCOCC3)c3ccccc13)O2 (stereo not given)	none (no result: ALR inh)
COc1ccccc1NC(=O)C1CCN(C(=O)NCc2ccccc2)CC1	none
S=c1[nH]c(-c2ccccc2)cn1/N=C/c1ccc(Br)cc1	none
COC(=O)c1ccc(=O)c2nc3/c(=C/O)c(O)cc(=O)c3[nH]c12	DSG3 Ab inh 50 (no result: PolyA inhibitor, NLRP3 yeast inh, NALP1 inh)
CN(C)CCCN1c2ccccc2Sc2ccc3ccccc3c21	none (no result: PolyA inhibitor, NLRP3 yeast inh, ALR inh, NALP1 inh)
O=C(CSc1nc2c(c(=O)n1-c1ccccc1)SCC2)N1CCOCC1	none
C=CCN1C(=O)CSC1=Nc1ccc(O)cc1	ALR inh 99.2 (no result: DSG3 Ab inh)
COc1ccc([N+](=O)[O-])cc1NC1C2CC3CC(C2)CC1C3 (stereo not given)	none
O=C(Cc1ccc(N2CCNC2=O)cc1)N1CCCC(Nc2cccc(F)c2)C1 (stereo not given)	ALR inh 99 (no result: DSG3 Ab inh)
COc1ccc(C(=O)/C=C/c2ccsc2)cc1CSCC(=O)O	ALR inh 99
COCc1ccc(C(=O)N2CCCC(Nc3ccc(C(C)C)cc3)C2)o1 (stereo not given)	ALR inh 93
Cc1ccc(N2C(=O)c3ccc(C(=O)O)cc3C2=O)cc1C	ALR inh 95
CCCCSCCCNC(=O)CS(=O)Cc1nc(-c2cccc(C)c2)oc1C (stereo not given)	ALR inh 99
CCC(=O)Nc1ccc(C(=O)NNC(=O)C2CCCCC2)cc1	none (no result: PolyA inhibitor)
COc1ccccc1NS(=O)(=O)c1cccc(C(=O)N2CCN(Cc3ccc4c(c3)OCO4)CC2)c1	none (no result: NALP1 inh)
O=C(NC1CCCCC1)C1CCN(S(=O)(=O)c2cccc3cccnc23)CC1	none
O=C(NC(=S)NCc1ccccc1)C1CC1	DSG3 Ab inh 25
COc1ccc(N2CCN(C(CNC(=O)C(=O)NCCCn3ccnc3)c3ccco3)CC2)cc1 (stereo not given)	ALR inh 83.4
O=C(O)c1ccc(/C=N/n2cc(-c3ccccc3)[nH]c2=S)cc1	ALR inh 99.1
N#C/C(=N\Nc1ccc(F)cc1)C(=N)N1CCCCCC1	none
Cc1nc2ccc(NC(=O)c3cc(S(=O)(=O)N4CCOCC4)ccc3C)cc2s1	none
CCn1c(CNC(C)=O)nnc1SCC(=O)c1ccc(Br)cc1	ALR inh 96
CC(NC(=O)c1cc(COc2ccc(-n3cncn3)cc2)on1)c1ccc(F)cc1 (stereo not given)	none (no result: PolyA inhibitor, Arr AP2 block, NLRP3 yeast inh, ALR inh, NALP1 inh)
O=c1oc2ccccc2n1CSC1=NCCS1	ALR inh 99 (no result: DSG3 Ab inh)
NC(=O)COC(=O)c1ccc2noc(-c3ccccc3)c2c1	none (no result: ALR inh)
COC(C/C=C\[C@@H](O)[C@@H](C)OCc1ccccc1)OC	none (no result: NALP1 inh)
CCOC(=O)N1CCN(C(=O)CS(=O)Cc2nc(-c3cccc(C)c3)oc2C)CC1 (stereo not given)	ALR inh 99
CCCCOC(=O)Nc1ccc(N2CCCCC2)cc1	ALR inh 78.3
O=C(NCc1ccccc1OC(F)(F)F)C1CCC(=O)N(Cc2ccccn2)C1 (stereo not given)	none
N#CC1(NC(=O)CSc2nc3ccccc3s2)CCCCC1	ALR inh 98 (no result: PolyA inhibitor, NALP1 inh)
CC(=O)C1=C(O)C(=O)N(c2ccc(O)cc2)C1c1cccc([N+](=O)[O-])c1 (stereo not given)	ALR inh 83
Cc1oc(-c2ccc(Cl)cc2)nc1CS(=O)CC(=O)NCCCN(C)C1CCCCC1 (stereo not given)	ALR inh 99 (no result: DSG3 Ab inh)
COc1ccc([N+](=O)[O-])cc1NC1CCCCC1	ALR inh 98.8
CC(C)C(c1nnnn1C1CCCC1)N1CCCc2ccccc21 (stereo not given)	none
COC(=O)CSc1nnc(-c2ccc(S(=O)(=O)N3CCCC3)cc2)n1C	NALP1 inh 41.9
Cc1sc(N)nc1-c1ccccc1	none (no result: DSG3 Ab inh)
Cc1ccc(NC(=O)CN2C(=O)S/C(=C/c3ccc(-c4cccc(C(=O)O)c4)o3)C2=O)cc1	none (no result: PolyA inhibitor, NLRP3 yeast inh, ALR inh)
Cc1n[nH]c(=S)n(NC(=O)CC(=O)Nn2c(=S)[nH]nc(C)c2=O)c1=O	none
CCOC(=O)N1CCN=C1SCc1ccc(C(F)(F)F)cc1	none
O=C1ON=C(c2ccccc2)/C1=C/c1ccccc1	none (no result: ALR inh)
CO/N=C\Cc1oc(=O)c(NC(=O)c2ccccc2)cc1C(=O)OC	none
CC(C)N1CC2(CC(c3ccc(Cl)cc3Cl)=NO2)CN1C(=O)c1ccc(C(C)(C)C)cc1 (stereo not given)	none (no result: PolyA inhibitor, Arr AP2 block, NLRP3 yeast inh, ALR inh, NALP1 inh)
Cc1ccc(S(=O)(=O)Cc2cc(F)c([N+](=O)[O-])cc2[N+](=O)[O-])cc1	NALP1 inh 47
COc1ccc(CNC(=O)CS(=O)Cc2nc(-c3ccc(C)cc3)oc2C)cc1 (stereo not given)	ALR inh 99.4
O=C(O)C1CCc2nc(NCc3ccccc3)nc(NCc3ccccc3)c2C1 (stereo not given)	none (no result: PolyA inhibitor, NLRP3 yeast inh, ALR inh, NALP1 inh)
Cc1cc(C)cc(N2C(=O)CSC2c2ccccn2)c1 (stereo not given)	ALR inh 99
O=C(CC1CCCC1)N1CCCC(Nc2ccc(F)cc2)C1 (stereo not given)	ALR inh 99 (no result: DSG3 Ab inh)
CCCCc1ccc(NC(=O)CSc2nc(=O)n(CCN(C)C)c3c2CCC3)cc1	ALR inh 98.2 (no result: NALP1 inh)
CC[C@]1(C(=O)OC)[C@H]2C(=O)N(Cc3ccccc3)C(=O)[C@H]2[C@H]2CN(C)C(=NCc3ccccc3)N21	none (no result: PolyA inhibitor, NLRP3 yeast inh, ALR inh, NALP1 inh)
CC1(C)C(=O)C2(CCCCC2)C(=O)OC1c1cccc([N+](=O)[O-])c1 (stereo not given)	none
Cc1ccc(-c2nc3c(c(SCC(=O)N4CCOCC4)n2)COC(C)(C)C3)cc1	none (no result: ALR inh)
COc1cc(C=C2C(=O)c3ccccc3C2=O)cc(OC)c1OC	ALR inh 97
COc1ccc(-c2nc(CS(=O)CC(=O)NCc3ccc(C)cc3)c(C)o2)cc1OC (stereo not given)	ALR inh 98.8
Cc1ccc(C(=O)CSc2nc(N)cc(=O)[nH]2)cc1C	ALR inh 99
CCCCN(C(=O)CSc1nc2ccccc2s1)c1c(N)n(CCCC)c(=O)[nH]c1=O	ALR inh 99 (no result: PolyA inhibitor, NALP1 inh)
COc1ccc(-c2nc(CS(=O)CC(=O)NC3CCCCC3C)c(C)o2)cc1OC (stereo not given)	ALR inh 99
CC(c1ccccc1)n1c(-c2ccccc2F)n[nH]c1=S (stereo not given)	none
CCCC(=O)OCCNc1cc(Sc2nccn2C)c2nonc2c1[N+](=O)[O-]	ALR inh 97 (no result: NLRP3 yeast inh)
COc1cccc(NC(=O)N2CCc3ccccc3C2)c1	none
O=c1c(O)c(-c2cccs2)oc2ccc(Cl)cc12	none
COCCN(C(=O)CSc1nc2ccccc2s1)c1c(N)n(Cc2ccccc2)c(=O)[nH]c1=O	none (no result: PolyA inhibitor, NLRP3 yeast inh, ALR inh, NALP1 inh)
